For data set [1], the system named is Mus musculus. Kind of data set: Inhibition of DPP4 in mouse plasma at 30 to 100 mg/kg, po. In kind it is functional, organism-based.
Data set [2] is filed under the species Mus musculus. Kind of data set: Metabolic stability in mouse. The note with it: in vivo. The data set is classed as ADME, organism-based.
The species named for another data set is Homo sapiens. Kind of data set: Metabolic stability in human. The note with it: in vivo. The data set is classed as ADME, organism-based.
Data set [3] relates to Mus musculus. Kind of data set: Antidiabetic activity in po dosed ICR mouse assessed as blood glucose excursion after 20 to 120 mins by oral glucose tolerance test. In kind it is functional, organism-based. The method in brief: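 ICR mice dosed orally with distilled water vehicle or compound at 1, 3 or 10 mg/kg (10 mL/kg). Tail-nick blood glucose read by glucometer 30 min after dosing, then oral glucose challenge 2 g/kg (10 mL/kg). Blood glucose measured from tail bleeds at 20, 40, 60 and 120 min after glucose.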

Data set [4] deals with Mus musculus. Kind of data set: Inhibition of DPP4 in po dosed mouse plasma. In kind it is functional, organism-based.

Active and inactive are the calls of the source. The rule behind the calls is not given here.

Regarding `N[C@@H](CC(=O)NC1(c2cccc(-c3cncs3)c2)CCS(=O)(=O)CC1)Cc1cc(F)c(F)cc1F`, the inhibition entry in the data set with Mus musculus [1] was “inactive”. Moreover, the Stability entry in the data set filed under Mus musculus [2] and in the data set filed under Homo sapiens was “Stable” in each case.
As to `N[C@@H](CC(=O)NC1(c2cccc(-n3ccnc3)c2)CCS(=O)(=O)CC1)Cc1cc(F)c(F)cc1F`, in the data set on Mus musculus [1], the inhibition result is “inactive”. In addition, the Stability result in the data set filed under Mus musculus [2] and in the data set listed under Homo sapiens was “Stable” throughout.
As for `N[C@@H](CC(=O)NC1(c2nc(-c3ccccc3)cs2)CCS(=O)(=O)CC1)Cc1cc(F)c(F)cc1F`, the Activity result with Mus musculus [3] is “Dose-dependent effect”. Also, the inhibition entry in the data set on Mus musculus [4] was “Dose-dependent effect”. The Stability result in the data set filed under Mus musculus [2] and in the data set filed under Homo sapiens was “Stable” throughout.
